# PAD4 inh = blocks human protein arginine deiminase 4 | recombinant PAD4, RCA probe fluorescence polarization | hit rate 0.41% among 330,000 | inhibition, % at 6.36 µM;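 active = percent inhibition above a cutoff equal to the mean of all tested compounds plus 3 SD, cut at about 15% in these data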
# GSTO1 counter = GSTO1 inhibition, counter-screen for RBBP9 inhibitors; P78417; hit rate 1.1% among 300,000; recombinant GSTO1, activity-based probe fluorescence polarization; inhibition, % at 5.96 µM;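 active = inhibition above the campaign mean inhibition plus 3 SD, cut at about 35% in these data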
# Apaf-1 inh = blocks human Apaf-1 apoptosome activity; reconstituted apoptosome caspase-3 activity, DEVD-Rh110 fluorescence; O14727; inhibition, % at 20 µM; hit rate 0.71% among 330,000; active = inhibition of at least 40% at 20 µM
# Target sequence (O14727 whole entry, looked up): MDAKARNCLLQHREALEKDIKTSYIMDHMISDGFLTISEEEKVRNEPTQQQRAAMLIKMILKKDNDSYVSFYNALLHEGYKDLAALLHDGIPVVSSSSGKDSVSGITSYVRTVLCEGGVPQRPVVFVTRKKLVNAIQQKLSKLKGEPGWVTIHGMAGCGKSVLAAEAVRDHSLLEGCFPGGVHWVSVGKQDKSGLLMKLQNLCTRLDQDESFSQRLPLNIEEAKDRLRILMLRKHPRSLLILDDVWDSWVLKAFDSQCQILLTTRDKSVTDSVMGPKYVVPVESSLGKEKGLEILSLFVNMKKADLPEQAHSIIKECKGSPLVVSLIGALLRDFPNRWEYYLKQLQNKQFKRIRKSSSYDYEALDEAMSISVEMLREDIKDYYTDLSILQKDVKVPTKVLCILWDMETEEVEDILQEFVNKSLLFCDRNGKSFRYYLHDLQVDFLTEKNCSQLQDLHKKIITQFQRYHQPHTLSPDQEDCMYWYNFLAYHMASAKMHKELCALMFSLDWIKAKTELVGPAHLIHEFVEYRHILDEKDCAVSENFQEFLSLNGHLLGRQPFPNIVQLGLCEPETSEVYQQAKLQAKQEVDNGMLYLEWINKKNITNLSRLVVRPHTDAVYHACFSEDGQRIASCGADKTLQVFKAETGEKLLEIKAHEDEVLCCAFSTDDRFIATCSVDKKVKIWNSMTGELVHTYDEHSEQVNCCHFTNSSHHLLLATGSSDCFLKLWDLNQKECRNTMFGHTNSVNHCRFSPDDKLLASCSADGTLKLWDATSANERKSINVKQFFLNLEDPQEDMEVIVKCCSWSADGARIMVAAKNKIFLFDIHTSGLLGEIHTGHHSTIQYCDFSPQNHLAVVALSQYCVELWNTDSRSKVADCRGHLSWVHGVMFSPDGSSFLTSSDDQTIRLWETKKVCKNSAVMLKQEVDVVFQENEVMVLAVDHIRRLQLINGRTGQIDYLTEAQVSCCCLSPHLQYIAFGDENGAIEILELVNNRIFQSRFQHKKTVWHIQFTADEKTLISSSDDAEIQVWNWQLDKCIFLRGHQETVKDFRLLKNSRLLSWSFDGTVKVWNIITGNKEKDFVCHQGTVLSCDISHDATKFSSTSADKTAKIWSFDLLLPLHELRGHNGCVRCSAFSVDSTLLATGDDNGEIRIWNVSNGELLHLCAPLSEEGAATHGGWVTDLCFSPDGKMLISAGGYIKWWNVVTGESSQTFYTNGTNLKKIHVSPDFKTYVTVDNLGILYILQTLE
#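 Material: reconstituted apoptosome with Apaf-1, cytochrome c, caspase-9, procaspase-3, dATP; medium: pH 7.5 Hepes buffer with CHAPS, BSA, DTT; also added: cytochrome c and DEVD-Rh110 substrate; timing: 30 min plus 50 min, RT; signal: Rh110 fluorescence intensity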
# Rin1 Abl inh = blocks binding of human Rin1 to Abl | P00519+Q13671 | TR-FRET Rin1/Abl binding, biochemical | inhibition, % at 7.35 µM | hit rate 0.4% among 360,000 | AID 588664; in the data active = inhibition above about 5%, passing the limit was not always enough
# UBC13 inh = human UBC13 polyubiquitination inhibition; UBC13 polyubiquitin chain formation, TR-FRET; hit rate 0.47% among 330,000; inhibition, % at 20 µM; AID 485273; P61088; in the data active = inhibition above about 45%, passing the limit was not always enough
# UBC9 SUMO inh = blocks human SUMOylation mediated by UBC9; HTRF SUMOylation assay, SAE1/SAE2 + UBC9, in vitro; inhibition, % at 35 µM; P63279; hit rate 0.36% among 290,000; in the data active = inhibition above about 50%, passing the limit was not always enough
# Rin1-Abl confirm = Rin1-Abl interaction inhibition confirmation; shares compounds with Rin1 Abl inh; TR-FRET Rin1-Abl binding, purified proteins; inhibition, % at 7.35 µM; hit rate 49% among 1,300; AID 602124; in the data active = inhibition above about 6.5%
# GFP quench-1 = counter-screen for Rin1-Abl inhibitors: GFP fluorescence quenchers | shares compounds with Rin1 Abl inh | inhibitors/quenchers counterscreen | inhibition, % at 6.75 µM | hit rate 8.5% among 1,300; in the data active = inhibition above about 6.5%;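 also: ABL1-eGFP fusion protein alone without its partner RIN1-SBP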
# GFP quench DR = GFP fluorescence interference dose response; shares compounds with Rin1 Abl inh; GFP fluorescence interference/quenching counterscreen; IC50, µM; 230 tested, under 10 active; AID 602182;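 also: ABL1-eGFP fusion protein alone without its RIN1 binding partner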
# GFP quench-2 = GFP quenching artifact for Rin1-Abl inhibitor hits; IC50, µM; GFP fluorescence quenching counterscreen, biochemical; 25 tested, under 10 active; shares compounds with Rin1 Abl inh; AID 602397
# Hits are given with their value; i = inactive; nt = no result shown; ! = not active in a repeat. The list is not random: actives were taken first. Their share in the collection is about 2.2%. Unless noted, no rule for the calls is given here.
SMILES,PAD4 inh,GSTO1 counter,Apaf-1 inh,Rin1 Abl inh,UBC13 inh,UBC9 SUMO inh,Rin1-Abl confirm,GFP quench-1,others
CN(C)c1ccc(-c2[nH][nH]c(=O)c2NC(=O)c2ccccn2)cc1,nt,nt,nt,33.7,nt,nt,10.7,i,
Cc1cc(Br)ccc1NC(=O)CSc1nnc(CN2CCOCC2)n1C,i,i,i,10,i,i,i,i,
CN(C(=O)c1ccc(NC(=O)Cc2ccc(NC(=O)C3CCCN(C(=O)C4CCCC4)C3)cc2)cc1)C1CC1 (configuration not stated),i,nt,i,13,i,nt,19,i,
COc1ccc(-n2ncc3c(N4CCCCC4)ncnc32)cc1,i,i,i,6.1,i,i,i,i,
OC[C@@H]1CN(Cc2ccc(Cl)cc2)C[C@H](n2cnc3c(NC4CCC4)ncnc32)O1,nt,nt,nt,12,nt,nt,9.4,i,
CC(=O)N1CCN(c2nnc(-c3ccccc3)c3ccccc23)CC1,i,i,i,i,i,i,nt,nt,
COc1cccc(N=C2SC(C(=O)Nc3ccc(F)cc3)CC(=O)N2C)c1 (configuration not stated),i,i,i,10.5,i,i,i,i,
CC1(c2nnc(-c3ccncc3)o2)CC(c2ccccc2)=NO1 (configuration not stated),i,i,i,18.8,i,nt,24.0,i,
CCN1CCN(CCC(=O)Nc2ccc(F)c(F)c2)CC1,i,i,i,i,i,i,nt,nt,
CCOC(=O)N1CCN(CCC(=O)Nc2cccc(Br)c2)CC1,i,i,i,6.2!,i,i,i,i,
COc1ccc(C2C3=C(CC(C)(C)CC3=O)Oc3ncn(CCO)c(=N)c32)cc1OC (configuration not stated),i,i,i,14.4,i,i,i,i,
COc1ccccc1C1C(C(C)=O)=C(C)N=c2s/c(=C\c3cc(OC)c(OC)c(OC)c3)c(=O)n21 (configuration not stated),i,i,i,i,i,i,nt,nt,
CN(CC(=O)Nc1cccc(F)c1)C(=O)c1cc(-c2ccco2)nc2ccccc12,i,i,i,i,i,nt,nt,nt,
COc1ccc(OC)c(C(c2c(C)[nH][nH]c2=O)c2c(C)[nH][nH]c2=O)c1,i,i,i,7.9,i,i,i,i,
O=C(CCn1c(=S)[nH]c2ccccc2c1=O)NCCc1ccccc1,i,i,i,i,i,i,nt,nt,
Cc1ccccc1CC(=O)Nc1ccon1,i,i,i,i,i,i,nt,nt,
Cc1ccc(NC(=O)c2ncn(CCCNCc3ccccn3)n2)cc1C,nt,nt,nt,i,nt,nt,nt,nt,
Cn1c(=O)oc2cc(S(=O)(=O)N3CCCC(C(=O)Nc4nccs4)C3)ccc21 (configuration not stated),i,i,i,11.1,i,i,i,i,
Cc1ncc(C[n+]2csc(C)c2C)c(N)n1,i,i,i,9.7,i,i,i,i,
S=C(NCc1ccccc1)N1CCN(Cc2ccc3c(c2)OCO3)CC1,i,i,i,i,i,i,nt,nt,
CC1(C)NC(=O)N(CC(=O)N2CCC(Cc3ccccc3)CC2)C1=O,i,i,i,i,i,i,nt,nt,
CN(C)C(=O)c1ccc(NC(=O)COC(=O)Cn2cc(C(F)(F)F)ccc2=O)cc1,i,nt,i,i,i,nt,nt,nt,
Cc1cccc2cc(C(c3nnnn3C(C)(C)C)N(Cc3ccco3)CC3CCCO3)c(=O)[nH]c12 (configuration not stated),i,i,i,5.8,i,i,9.1,i,
CCN1C(=O)CC(n2c(C)nc3ccccc32)C1=O (configuration not stated),i,i,i,7.9,i,i,i,i,

# From PubChem
